ChEMBL document CHEMBL1142672 (J Med Chem, 2005)
The source made the active and inactive calls. No cut-off for these calls is given here.

Columns and labels:
[1] = biological target: Phosphodiesterase 3 (Homo sapiens) (UniProt Q14432+Q13370); experiment: Inhibition of [3H]cAMP binding to human phosphodiesterase 3 at 30 uM; Inactive; type: protein assay
How it was run: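 Enzyme isolated from freshly collected human platelets. [3H]cAMP SPA kit assay, substrate at 200 nM (near Km under assay conditions). Compounds tested at 30 µM.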

[2] = biological target: cGMP-specific 3',5'-cyclic phosphodiesterase (Homo sapiens) (UniProt O76074); experiment: Inhibition of [3H]cGMP binding to human Phosphodiesterase 5 at 30 uM; Inactive
[3] = biological target: Phosphodiesterase 4 (Homo sapiens, UniProt P27815+Q08499+Q07343+Q08493); experiment: Inhibition of [3H]cAMP binding to human lung Phosphodiesterase 4; type: protein assay
[4] = biological target: T1, 3',5'-cyclic-AMP phosphodiesterase 4D (Homo sapiens, UniProt Q08499); experiment: Inhibition of [3H]cAMP binding to recombinant human Phosphodiesterase 4D3 (PDE4D3) in baculovirus expression system
[5] = biological target: T1, 3',5'-cyclic-AMP phosphodiesterase 4D; experiment: Inhibition of [3H]cAMP binding to recombinant human Phosphodiesterase 4D5 (PDE4D5) in baculovirus expression system
[6] = biological target: 3',5'-cyclic-AMP phosphodiesterase 4A (Homo sapiens, UniProt P27815); experiment: Inhibition of [3H]cAMP binding to recombinant human Phosphodiesterase 4AL (PDE4AL) in baculovirus expression system
[7] = biological target: T1, 3',5'-cyclic-AMP phosphodiesterase 4D; experiment: Inhibition of [3H]cAMP binding to recombinant human Phosphodiesterase 4DE (PDE4DE) in baculovirus expression system
[8] = biological target: 3',5'-cyclic-AMP phosphodiesterase 4B (Homo sapiens, UniProt Q07343); experiment: Inhibition of [3H]cAMP binding to recombinant human Phosphodiesterase 4BL (PDE4BL) in baculovirus expression system
Chain of 3',5'-cyclic-AMP phosphodiesterase 4B (Q07343 whole entry): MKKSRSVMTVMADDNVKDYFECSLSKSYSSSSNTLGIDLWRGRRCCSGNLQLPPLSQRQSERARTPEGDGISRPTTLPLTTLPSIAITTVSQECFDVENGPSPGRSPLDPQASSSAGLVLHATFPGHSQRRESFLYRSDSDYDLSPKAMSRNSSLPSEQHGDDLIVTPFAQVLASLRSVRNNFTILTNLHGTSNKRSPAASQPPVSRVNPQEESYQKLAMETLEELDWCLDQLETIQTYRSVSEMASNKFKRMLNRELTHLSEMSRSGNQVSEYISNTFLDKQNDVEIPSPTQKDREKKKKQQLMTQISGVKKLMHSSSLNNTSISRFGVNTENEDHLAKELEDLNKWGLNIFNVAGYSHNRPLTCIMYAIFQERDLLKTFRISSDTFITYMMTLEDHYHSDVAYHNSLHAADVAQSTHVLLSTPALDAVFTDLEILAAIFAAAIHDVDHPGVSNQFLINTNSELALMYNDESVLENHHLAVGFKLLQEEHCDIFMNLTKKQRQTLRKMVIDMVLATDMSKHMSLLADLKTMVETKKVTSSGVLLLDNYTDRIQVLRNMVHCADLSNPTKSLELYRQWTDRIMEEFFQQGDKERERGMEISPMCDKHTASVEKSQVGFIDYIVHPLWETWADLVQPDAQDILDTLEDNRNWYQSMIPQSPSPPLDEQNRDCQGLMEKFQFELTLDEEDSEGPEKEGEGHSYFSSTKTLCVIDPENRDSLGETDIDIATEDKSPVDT

T1 sequence (Q08499 whole entry): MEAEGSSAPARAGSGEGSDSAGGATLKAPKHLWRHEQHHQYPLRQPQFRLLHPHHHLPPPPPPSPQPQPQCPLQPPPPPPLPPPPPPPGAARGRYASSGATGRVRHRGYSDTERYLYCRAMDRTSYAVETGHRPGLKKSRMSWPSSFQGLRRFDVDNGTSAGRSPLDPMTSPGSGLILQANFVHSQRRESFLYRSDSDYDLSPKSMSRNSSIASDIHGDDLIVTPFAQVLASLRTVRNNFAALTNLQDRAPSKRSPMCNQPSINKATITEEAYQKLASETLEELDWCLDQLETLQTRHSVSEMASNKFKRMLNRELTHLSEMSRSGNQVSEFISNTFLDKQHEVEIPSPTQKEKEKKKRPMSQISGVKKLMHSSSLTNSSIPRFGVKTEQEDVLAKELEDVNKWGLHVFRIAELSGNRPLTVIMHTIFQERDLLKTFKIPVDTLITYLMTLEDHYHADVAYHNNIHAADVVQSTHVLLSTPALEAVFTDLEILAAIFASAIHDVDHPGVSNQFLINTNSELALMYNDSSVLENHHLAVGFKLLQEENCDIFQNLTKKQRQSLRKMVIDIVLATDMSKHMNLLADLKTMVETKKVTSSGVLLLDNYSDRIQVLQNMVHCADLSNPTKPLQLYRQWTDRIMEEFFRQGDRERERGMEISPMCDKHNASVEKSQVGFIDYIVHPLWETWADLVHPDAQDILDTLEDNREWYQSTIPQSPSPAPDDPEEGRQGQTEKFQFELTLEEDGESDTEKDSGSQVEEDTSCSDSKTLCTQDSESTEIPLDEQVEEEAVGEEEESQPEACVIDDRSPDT
Chain of 3',5'-cyclic-AMP phosphodiesterase 4A (P27815 whole entry): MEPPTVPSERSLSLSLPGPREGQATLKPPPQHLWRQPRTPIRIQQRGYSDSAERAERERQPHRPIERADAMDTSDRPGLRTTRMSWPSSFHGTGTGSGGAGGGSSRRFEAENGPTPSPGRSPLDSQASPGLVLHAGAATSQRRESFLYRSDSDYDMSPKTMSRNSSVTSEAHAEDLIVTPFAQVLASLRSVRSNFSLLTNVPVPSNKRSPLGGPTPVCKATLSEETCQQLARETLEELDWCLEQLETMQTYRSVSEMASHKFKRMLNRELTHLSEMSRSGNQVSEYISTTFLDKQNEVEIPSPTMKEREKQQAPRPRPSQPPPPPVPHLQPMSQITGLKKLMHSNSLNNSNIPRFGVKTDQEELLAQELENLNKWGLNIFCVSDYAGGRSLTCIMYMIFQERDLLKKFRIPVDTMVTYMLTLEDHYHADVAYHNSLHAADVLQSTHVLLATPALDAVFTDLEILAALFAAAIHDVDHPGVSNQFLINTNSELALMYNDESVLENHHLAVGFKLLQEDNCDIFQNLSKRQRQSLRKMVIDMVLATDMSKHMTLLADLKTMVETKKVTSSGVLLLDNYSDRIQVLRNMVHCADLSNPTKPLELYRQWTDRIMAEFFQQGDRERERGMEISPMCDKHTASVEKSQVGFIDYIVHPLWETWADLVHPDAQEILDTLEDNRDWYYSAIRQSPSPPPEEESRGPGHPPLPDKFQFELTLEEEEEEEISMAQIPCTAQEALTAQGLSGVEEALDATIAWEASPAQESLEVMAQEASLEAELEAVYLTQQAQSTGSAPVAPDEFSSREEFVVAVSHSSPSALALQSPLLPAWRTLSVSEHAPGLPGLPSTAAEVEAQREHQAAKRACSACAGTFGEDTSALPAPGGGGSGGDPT

COC(=O)c1ccc(OCC(C)(C)c2nc3c(N)ncn(Cc4ccc(OC)c(OC5CCCC5)c4)c-3n2)cc1
Effect [1]: inactive | Effect [2]: inactive | Ki [3]: 9.3 nM | Ki [4]: 3 nM | Ki [5]: 5.5 nM | Ki [6]: 103 nM | Ki [7]: 246 nM | Ki [8]: 5.2 nM

CCNc1ncn(Cc2ccc(OC)c(OC3CCCC3)c2)c2nc(C(C)C)nc1-2
Effect [1]: inactive | Effect [2]: inactive | Ki [3]: 436 nM | Ki [4]: 172 nM | Ki [5]: 141 nM | Ki [6]: 3900 nM | Ki [7]: 2890 nM | Ki [8]: 270 nM

COc1ccc(Cn2cnc(N)c3nc(C(C)(C)COc4ccc(C(N)=O)cc4)nc2-3)cc1OC1CCCC1
Effect [1]: inactive | Effect [2]: inactive | Ki [3]: 25 nM | Ki [4]: 8 nM | Ki [5]: 4.9 nM | Ki [6]: 155 nM | Ki [7]: 312 nM | Ki [8]: 7.6 nM

CC1CC(=O)NN=C1c1ccc(-n2ccnc2)cc1 (stereo not given) [CI-930]
Ki [4]: > 50000 nM | Ki [5]: > 50000 nM | Ki [6]: > 50000 nM | Ki [7]: > 50000 nM | Ki [8]: > 50000 nM

COc1ccc(Cn2cnc(N)c3nc(C(C)(C)COc4ccc(C(=O)O)cc4)nc2-3)cc1OC1CCCC1
Effect [1]: inactive | Effect [2]: inactive | Ki [3]: 5230 nM | Ki [4]: 4300 nM | Ki [5]: > 50000 nM | Ki [6]: > 50000 nM | Ki [7]: > 50000 nM | Ki [8]: > 50000 nM

COc1cccc(OC[C@H](C)c2nc3c(N)ncn(Cc4ccc(OC)c(OC5CCCC5)c4)c-3n2)c1
Effect [1]: inactive | Effect [2]: inactive | Ki [3]: 1470 nM | Ki [4]: 493 nM | Ki [5]: 322 nM | Ki [6]: 5200 nM | Ki [7]: 5050 nM | Ki [8]: 430 nM
